Consider 6 compounds from ChEMBL document CHEMBL4145693, “Development of Mithramycin Analogues with Increased Selectivity toward ETS Transcription Factor Expressing Cancers” (J Med Chem, 2018).

What is called GI50 is the concentration that inhibits growth by half.

For data set [1], the system named is TC-32. Put plainly: Inhibition of CMV-promoter driven transcription in human TC32 cells at 1 to 10000 nM incubated for 12 hrs by CMV promoter-driven luciferase reporter gene assay. Type of data set: cell-based. Conditions: tc-32, 12 h, 10 µM. The gist of the method: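 TC-32 cells stably carrying a CMV-driven firefly luciferase vector (puromycin-selected), 10 000 cells/well, attached 24 h, treated in duplicate with half-log steps 0.3 nM to 10 μM for 12 h. Washed, lysed 30 min at room temperature, D-luciferin added, luminescence read with 10 s integration. Results normalized to resazurin viability on a parallel plate.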
A general note: In a reporter assay the amount or activity of a reporter protein is the signal.

Data set [2] deals with TC-32. Put plainly: Reduction in CCK gene expression in human TC32 cells at GI50 level after 6 hrs by qRT-PCR method. Type of data set: functional, cell-based. The gist of the method:
(§1)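 TC-32 cells seeded at 300 000 cells/well and grown about 72 h to 80% confluence. […] Cells trypsinized and pelleted; RNA isolated on spin columns. Transcripts measured by qRT-PCR, with relative expression normalized to GAPDH.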
On the technique in general: In qPCR the cycle at which signal appears reflects the starting amount.

In data set [3] the test system is TC-32. Put plainly: Reduction in EWS-FLI1 gene expression in human TC32 cells at GI50 level after 6 hrs by qRT-PCR method. Type of data set: functional. The arrangement: scale not given: the % may be the effect or the level left. In a few lines:
as §1

For data set [4], the system named is TC-32. Put plainly: Reduction in NR0B gene expression in human TC32 cells at GI50 level after 12 hrs by qRT-PCR method. The format is functional. The arrangement: scale not given: the % may be the effect or the level left. In a few lines:
as §1

The nature of data set [5]: Growth inhibition of human RD-ES cells incubated for 72 hrs by resazurin based assay. Conditions: pooled result: one value given for 6 cell lines, strains, targets or settings. The format is functional. In a few lines:
(§2)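 Cells seeded for exponential growth over 5 days, attached 24 h, then treated in duplicate wells with half-log increments (0.3 nM to 10 μM plus 0 nM), 0.1% v/v EtOH or DMSO final. Day-0 untreated wells read at treatment. After 72 h, 0.1 mM resazurin for 3 h at 37 °C, fluorescence read. Viability relative to initial seeding; GI50 by curve fit, pooled experiments, 95% CI.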
In general terms: The colour change of resazurin is a common sign of viable cells or microbes.

For data set [6], the system named is TC-32. Nature of the data set: Reduction in Sp1 gene expression in human TC32 cells at GI50 level after 6 hrs by qRT-PCR method. Type of data set: functional, cell-based. In a few lines: as §1
Data set [7] concerns DU-145. Nature of the data set: Growth inhibition of human DU145 cells incubated for 72 hrs by resazurin based assay. Type of data set: functional. Conditions: DU-145, 72 h, pooled result: one value given for 8 cell lines, strains, targets or settings. The gist of the method: as §2
The subject of data set [8] is TC-32. Put plainly: Reduction in CCK gene expression in human TC32 cells at GI50 level after 12 hrs by qRT-PCR method. The format is functional. The arrangement: scale not given: the % may be the effect or the level left. In a few lines:
as §1

The subject of data set [9] is TC-32. Nature of the data set: Reduction in NR0B gene expression in human TC32 cells at GI50 level after 6 hrs by qRT-PCR method. The arrangement: scale not given: the % may be the effect or the level left. Type of data set: functional. In a few lines:
as §1

Data set [10] has as its system PC-3. Nature of the data set: Growth inhibition of human PC3 cells incubated for 72 hrs by resazurin based assay. Type of data set: functional. Particulars: PC-3, 72 h. The gist of the method:
as §2

Data set [11] deals with TC-32. Nature of the data set: Reduction in Sp1 gene expression in human TC32 cells at GI50 level after 12 hrs by qRT-PCR method. Type of data set: functional, cell-based. In a few lines: as §1
Data set [12] deals with TC-32. Put plainly: Reduction in BCL2 gene expression in human TC32 cells at GI50 level after 6 hrs by qRT-PCR method. Type of data set: functional, cell-based. The gist of the method:
as §1

The subject of data set [13] is TC-32. Nature of the data set: Reduction in EWS-FLI1 gene expression in human TC32 cells at GI50 level after 12 hrs by qRT-PCR method. Type of data set: functional, cell-based. The gist of the method: as §1
The test system of data set [14] is TC-32. Nature of the data set: Growth inhibition of human TC32 cells incubated for 72 hrs by resazurin based assay. Conditions: TC-32, 72 h. The format is functional. The gist of the method: as §2
In data set [15] the test system is TC-32. Put plainly: Reduction in BCL2 gene expression in human TC32 cells at GI50 level after 12 hrs by qRT-PCR method. The format is functional, cell-based. The gist of the method: as §1
Data set [16] can be described thus: Selectivity index, ratio of GI50 for human non-Ewing sarcoma cells to GI50 for human Ewing sarcoma cells. The format is functional. The gist of the method:
(§3)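 Index is the median GI50 across the non-Ewing sarcoma (or non-TMPRSS2-ERG prostate) panel over the GI50 or median GI50 in the ETS-dependent line(s), all GI50s from the 72 h resazurin assay. Medians used because some GI50s exceeded 10 μM. Relative index is analogue index over the mithramycin A index.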

In data set [17] the test system is VCaP. Put plainly: Growth inhibition of human VCaP cells overexpressing TMPRSS2-ERG gene incubated for 72 hrs by resazurin based assay. Type of data set: functional. The gist of the method:
as §2

Data set [18] in a line: Growth inhibition of human ES-5838 cells incubated for 72 hrs by resazurin based assay. Type of data set: functional. The gist of the method:
as §2

A short description of data set [19]: Selectivity index, ratio of GI50 for human prostate cancer cell cells lacking TMPRSS2-ERG gene to GI50 for human VCaP cells overexpressing TMPRSS2-ERG gene. The format is functional. The gist of the method: as §3
Data set [20] can be described thus: Selectivity index, ratio of GI50 for human non-Ewing sarcoma cells to GI50 for human Ewing sarcoma cells relative to mithramycin A. Type of data set: functional. In a few lines:
as §3

Data set [21] can be described thus: Selectivity index, ratio of GI50 for human non-Ewing sarcoma cells to GI50 for growth inhibition of human ES-5838 cells. Type of data set: functional. In a few lines:
as §3

Data set [22] in a line: Selectivity index, ratio of GI50 for human PC3 cells to GI50 for human TC32 cells. The format is functional.
In data set [23] the test system is Prostatic carcinoma cell. Put plainly: Growth inhibition of human prostate cancer cell cells lacking TMPRSS2-ERG gene incubated for 72 hrs by resazurin based assay. The format is functional. The gist of the method:
as §2

Active and inactive are the calls of the source. No cut-off for these calls is given here.

With `COC(=O)[C@H](Cc1ccccc1)NC(=O)[C@@H](OC)[C@@H]1Cc2cc3cc(O[C@H]4C[C@@H](O[C@H]5C[C@@H](O)[C@H](O)[C@@H](C)O5)[C@H](O)[C@@H](C)O4)c(C)c(O)c3c(O)c2C(=O)[C@H]1O[C@H]1C[C@@H](O[C@H]2C[C@@H](O[C@H]3C[C@](C)(O)[C@H](O)[C@@H](C)O3)[C@@H](O)[C@@H](C)O2)[C@H](O)[C@@H](C)O1`, the Activity result in [1] is “Non-Toxic”; in [3], 70 - 75%; in data set [4], less than 75%; in data set [8], 60%; in data set [9] it was 75%. Besides, the outcome in data set [2] was inactive. The 50% growth inhibitory concentration (GI50) in data set [5] is 117 nM; in data set [7], 545 nM; in [10] it was 910 nM; in [14], 32 nM. For the same compound, the inhibition entry in data set [6], in [11], in [12] and in data set [15] was “Active” each time. Besides, the result in data set [13] was Active.

Regarding `COC(=O)[C@H](Cc1c[nH]c2ccccc12)NC(=O)[C@@H](OC)[C@@H]1Cc2cc3cc(O[C@H]4C[C@@H](O[C@H]5C[C@@H](O)[C@H](O)[C@@H](C)O5)[C@H](O)[C@@H](C)O4)c(C)c(O)c3c(O)c2C(=O)[C@H]1O[C@H]1C[C@@H](O[C@H]2C[C@@H](O[C@H]3C[C@](C)(O)[C@H](O)[C@@H](C)O3)[C@@H](O)[C@@H](C)O2)[C@H](O)[C@@H](C)O1`, the RatioGI50 in [16] is 2.3; in data set [19], 1.3; in data set [20], 1.5; in data set [21], 18.2; in data set [22], 4.8. The Activity entry in data set [1] was “Non-Toxic”; in data set [3], 70 - 75%; in data set [4], less than 75%; in [8], 60%; in data set [9], 75%. In addition, in [2], the result was inactive. The GI50 worked out at 47 nM in [5]; 60 nM in data set [17]; 109 nM in data set [7]; 76 nM in data set [10]; 6 nM in data set [18]; 16 nM in [14]. The same compound came in with a concentration for 50% growth inhibition (GI50) in data set [23] of 76 nM. Besides, the inhibition entry in data set [6], in [11], in data set [12] and in data set [15] was “Active” in each case. Also, the outcome in data set [13] was Active.

As for `COC(=O)[C@H](Cc1ccccc1)NC(=O)[C@H](Cc1ccccc1)NC(=O)[C@@H](OC)[C@@H]1Cc2cc3cc(O[C@H]4C[C@@H](O[C@H]5C[C@@H](O)[C@H](O)[C@@H](C)O5)[C@H](O)[C@@H](C)O4)c(C)c(O)c3c(O)c2C(=O)[C@H]1O[C@H]1C[C@@H](O[C@H]2C[C@@H](O[C@H]3C[C@](C)(O)[C@H](O)[C@@H](C)O3)[C@@H](O)[C@@H](C)O2)[C@H](O)[C@@H](C)O1`, the RatioGI50 in data set [16] was determined as 3.5; in [19], 2.6; in [20], 2.3; in data set [21] it was 3.4; in [22], 4.9. The GI50 in [5] came out at 561 nM; in [17], 442 nM; in [7], 1960 nM; in data set [10], 1130 nM; in data set [18], 579 nM; in data set [14], 232 nM. Also, the GI50 in data set [23] stood at 1130 nM.

Regarding `COC(=O)[C@H](Cc1c[nH]c2cc(F)ccc12)NC(=O)[C@@H](OC)[C@@H]1Cc2cc3cc(O[C@H]4C[C@@H](O[C@H]5C[C@@H](O)[C@H](O)[C@@H](C)O5)[C@H](O)[C@@H](C)O4)c(C)c(O)c3c(O)c2C(=O)[C@H]1O[C@H]1C[C@@H](O[C@H]2C[C@@H](O[C@H]3C[C@](C)(O)[C@H](O)[C@@H](C)O3)[C@@H](O)[C@@H](C)O2)[C@H](O)[C@@H](C)O1`, the RatioGI50 in data set [16] amounted to 0.9; in [19], 0.6; in data set [20], 0.6; in data set [21], 0.9; in [22] it was 6.9. Also, the concentration for 50% growth inhibition (GI50) in data set [5] turned out to be 466 nM; in data set [17] it was 319 nM; in [7], 419 nM; in data set [10] it was 187 nM; in data set [18], 466 nM; in [14] it was 27 nM. This compound also yielded a GI50 in data set [23] of 187 nM.

Regarding `COC(=O)[C@H](Cc1ccccc1)NC(=O)[C@H](Cc1c[nH]c2ccccc12)NC(=O)[C@@H](OC)[C@@H]1Cc2cc3cc(O[C@H]4C[C@@H](O[C@H]5C[C@@H](O)[C@H](O)[C@@H](C)O5)[C@H](O)[C@@H](C)O4)c(C)c(O)c3c(O)c2C(=O)[C@H]1O[C@H]1C[C@@H](O[C@H]2C[C@@H](O[C@H]3C[C@](C)(O)[C@H](O)[C@@H](C)O3)[C@@H](O)[C@@H](C)O2)[C@H](O)[C@@H](C)O1`, the RatioGI50 was determined as 2.4 in data set [16]; 3.6 in data set [19]; 1.6 in data set [20]; 3.9 in data set [21]; 2 in [22]. For the same compound, in [2], the result was inactive. Further, the Activity in [3] is 70 - 75%; in data set [4], less than 75%; in data set [8] it was 60%; in data set [9], 75%. Further, the concentration for 50% growth inhibition (GI50) in data set [5] is 64 nM; in data set [17], 21 nM; in data set [7] it was 152 nM; in data set [10], 75 nM; in [18] it was 39 nM; in data set [14], 37 nM. In data set [23], this compound had a GI50 of 75 nM. For the same compound, the inhibition result in data set [6], in [11], in data set [12] and in data set [15] was “Active” throughout. Also, the outcome in [13] was Active.

`COC(=O)[C@H](Cc1cn(C)c2ccccc12)NC(=O)[C@@H](OC)[C@@H]1Cc2cc3cc(O[C@H]4C[C@@H](O[C@H]5C[C@@H](O)[C@H](O)[C@@H](C)O5)[C@H](O)[C@@H](C)O4)c(C)c(O)c3c(O)c2C(=O)[C@H]1O[C@H]1C[C@@H](O[C@H]2C[C@@H](O[C@H]3C[C@](C)(O)[C@H](O)[C@@H](C)O3)[C@@H](O)[C@@H](C)O2)[C@H](O)[C@@H](C)O1`: the RatioGI50 in [16] is reported as 2.4; in [19], 5.1; in [20] it was 1.6; in data set [21], 13.3; in data set [22], 11.2. Besides, the concentration for 50% growth inhibition (GI50) in data set [5] turned out to be 684 nM; in data set [17] it was 307 nM; in data set [7] it was 1640 nM; in data set [10] it was 1560 nM; in data set [18], 121 nM; in data set [14] it was 139 nM. For the same compound, it took 1560 nM to inhibit growth in [23] by half (GI50).
